Experimental data from different studies.
Lines come from different studies, so protocols differ.
Target: Protein kinase C delta type (PRKCD, Homo sapiens, UniProt Q05655)

`N[C@H]1CCN(c2nccc(-c3cnn4ncccc34)n2)C1` has a remaining binding of 100% (binding; 1 µM).
With `COc1cnc(Nc2cccc(S(N)(=O)=O)c2)nc1N1CCN(c2ccccc2)CC1` the remaining binding was 100% (binding; competition with immobilised ligand; 1 µM).
With `C[C@H]1CCN(c2nccc(-c3cnn4ncccc34)n2)C1` the remaining binding was 100% (binding; 1 µM).
`O=C(Nc1cnc(Oc2ccc(F)cc2)nc1)N1CCc2ncccc2[C@@H]1c1ccc(F)cc1` has a remaining binding of 87% (cell-free assay; competition with immobilised ligand; 1 µM).
`CN(CCCC(F)(F)F)c1nccc(-c2cnn3ncccc23)n1` has a remaining binding of 90% (binding; 1 µM).
`O=C(c1ccc(Nc2ncc(Cl)c(-c3ccc(Cl)s3)n2)cc1)N1CCC(N2CCCC2)CC1` gave a remaining binding of 48% (binding; competition with immobilised ligand; 1 µM).
For `F[C@@H]1CCN(c2nccc(-c3cnn4ncccc34)n2)C1`, the remaining binding was 100% (binding; 1 µM).
For `C[C@H](c1ccnc(Nc2nc3ccc(-c4cc(N(C)C)ncn4)cc3[nH]2)c1)N1CCN(C(=O)CC(F)(F)F)CC1`, the remaining binding was 100% (cell-free assay; competition with immobilised ligand; 0.1 µM).
The remaining binding of `c1cncc(-c2cccc(Nc3nccc(NC4CCCCC4)n3)c2)c1` is reported as 45% (binding; competition with immobilised ligand; 10 µM).
The remaining binding of `O=C1NC(c2ccccn2)Sc2ccccc21` (stereo not drawn) is reported as 71% (cell-free assay; competition with immobilised ligand; 1 µM).
`FC(F)(F)Oc1cccc(-c2cnc3ccc(-c4ccncc4)nn23)c1` gave a remaining binding of 71% (cell-free assay; competition with immobilised ligand; 5 µM).
`C=CC(=O)N1CCC(C(=O)NCC(=O)N2CCN(c3nc(-c4cnc(N)nc4C(F)F)nc(N4CCOCC4)n3)CC2)CC1` has a remaining binding of 100% (binding; competition with immobilised ligand; 1 µM).
`COc1cnc(Nc2cccc(S(N)(=O)=O)c2)nc1N1CCN(c2ccccc2)C(=O)C1` has a remaining binding of 100% (binding; competition with immobilised ligand; 1 µM).
With `CS(=O)(=O)N1CCCC(NC(=O)[C@H](CCC2CCCCC2)NC(=O)c2ccc(CNc3ncnc4c3nnn4-c3ccccc3)cc2)C1` (stereo partly drawn) the remaining binding was 80% (cell-free assay; competition with immobilised ligand; 0.1 µM).
`CN(C)c1nccc(-c2cnn3ncccc23)n1` has a remaining binding of 100% (binding; 1 µM).
`O=C(c1ccc(Nc2nccc(-c3cc4ccccc4s3)n2)cc1)N1CCC(N2CCCC2)CC1` has a remaining binding of 86% (binding; competition with immobilised ligand; 1 µM).
The remaining binding of `Cc1cc(NC(=O)c2cccc(S(F)(F)(F)(F)F)c2)cc(-n2ccn3nc(-c4cccnc4)cc23)c1` is reported as 95.8% (cell-free assay; competition with immobilised ligand; 1 µM).
`O=C(Nc1c[nH]nc1C(=O)NC1CCNCC1)c1cc(F)cc(F)c1` gave a remaining binding of 100% (binding; competition with immobilised ligand; 1 µM).
With `CN(C)c1ncc(F)c(-c2cnn3ncccc23)n1` the remaining binding was 100% (binding; 1 µM).
The remaining binding of `Cc1cnc(Nc2ccc(C(=O)N3CCC(N4CCCC4)CC3)cc2)nc1-c1cc2ccccc2s1` is reported as 23% (binding; competition with immobilised ligand; 1 µM).
`Cc1cc(C)c(-n2ccn3nc(-c4cccnc4)cc23)cc1NC(=O)c1cc(C#N)cc(S(F)(F)(F)(F)F)c1` has a remaining binding of 93.1% (cell-free assay; competition with immobilised ligand; 0.1 µM).
